Results taken from ChEMBL document CHEMBL2417510, “Stereoselective pharmacodynamic and pharmacokinetic analysis of sec-Butylpropylacetamide (SPD), a new CNS-active derivative of valproic acid with unique activity against status epilepticus” (J Med Chem, 2013).
Converted amounts (≈) assume the structure as drawn.

Columns and labels:
Mus musculus [1] = test: Teratogenicity in SWV/Fnn mouse assessed as live fetuses at 141 mg/kg, ip on day 8.5 of gestation (reference value: 93.7 %); type: toxicity, organism-based; design: dose 141 mg/kg, route intraperitoneal; settings: in vivo
[2] = Tmax in rat at 60 mg/kg, ip; type: ADME, organism-based; design: dose 60 mg/kg, route intraperitoneal; settings: in vivo
In short: (§1)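 Naive rats got a single ip dose of 60 mg/kg, formulated in multisol (propylene glycol:alcohol:water for injection, 5:1:4). Plasma concentration–time profiles were followed, and PK parameters (t1/2, CL/F, Vz/F, AUC, Cmax, tmax, MRT) were derived from them.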

[3] = Mean residence time in rat at 60 mg/kg, ip; type: ADME, organism-based; design: dose 60 mg/kg, route intraperitoneal; settings: in vivo; in short: as §1
[4] = Terminal half life in rat at 60 mg/kg, ip; type: ADME, organism-based; design: dose 60 mg/kg, route intraperitoneal; settings: in vivo, read-out: beta t1/2 (converted); in short: as §1
Mus musculus [5] = test: Teratogenicity in SWV/Fnn mouse assessed as fetuses with neural tube defects at 141 mg/kg, ip on day 8.5 of gestation relative to vehicle-treated control; type: toxicity, organism-based; design: dose 141 mg/kg, route intraperitoneal; settings: in vivo
Mus musculus [6] = test: Teratogenicity in SWV/Fnn mouse assessed as resorption at 141 mg/kg, ip on day 8.5 of gestation (reference value: 6.3 %); type: toxicity, organism-based; design: dose 141 mg/kg, route intraperitoneal; settings: in vivo
[7] = AUC in rat at 60 mg/kg, ip; type: ADME, organism-based; design: dose 60 mg/kg, route intraperitoneal; settings: plasma; in short: as §1
Hippocampus [8] = test: Protection against kainic acid-induced spontaneous electrographic seizures in combined medial entorhinal cortex hippocampal brain slices of albino Sprague-Dawley rat assessed as burst duration at 100 uM after 1 week relative to control; type: functional
In short: (§2)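 Rat brain slices showing spontaneous bursting were exposed to 100 μM compound. Burst rate and burst duration were expressed as % of control ± SEM.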

[9] = Neurotoxicity in ip dosed albino CF1 mouse assessed as minimal motor impairment after 0.25 to 0.5 hrs; type: toxicity, organism-based; settings: in vivo
In short: (§3)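 Each test was run at the previously determined time to peak effect: 0.25–0.5 h after ip dosing, or 0.5–1 h after oral dosing. Groups of 4–8 animals received various doses until at least two points fell between 0% and 100% protection or minimal toxicity.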

Rattus norvegicus [10] = test: Anticonvulsant activity in po dosed albino Sprague-Dawley rat assessed as protection against maximal electroshock-induced seizures after 0.5 to 1 hr; type: functional; in short: as §3
Mus musculus [11] = test: Teratogenicity in SWV/Fnn mouse assessed as normal fetuses at 141 mg/kg, ip on day 8.5 of gestation (reference value: 100 %); type: toxicity, organism-based; design: dose 141 mg/kg, route intraperitoneal; settings: in vivo
Rattus norvegicus [12] = test: Anticonvulsant activity in ip dosed albino Sprague-Dawley rat assessed as protection against pilocarpine-induced behavioral seizures administered 30 mins post seizure measured after 0.25 to 0.5 hrs; type: functional
In short: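 Status epilepticus was induced in rats with lithium–pilocarpine. Compound was given ip 30 min after the first observed stage 3 or greater motor seizure. The read-out was prevention of further convulsive seizures across various doses in groups of 4–8 rats.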

Hippocampus [13] = test: Protection against kainic acid-induced spontaneous electrographic seizures in combined medial entorhinal cortex hippocampal brain slices of albino Sprague-Dawley rat assessed as burst rate at 100 uM after 1 week relative to control; type: functional; in short: as §2
Mus musculus [14] = test: Anticonvulsant activity in ip dosed albino CF1 mouse assessed as protection against 44 mA-current- for 3 secs induced seizures after 0.25 to 0.5 hrs by 6Hz psychomotor seizure test; type: functional; in short: as §3
Mus musculus [15] = test: Teratogenicity in SWV/Fnn mouse assessed as fetuses with neural tube defects at 283 mg/kg, ip on day 8.5 of gestation relative to vehicle-treated control; type: toxicity, organism-based; design: dose 283 mg/kg, route intraperitoneal; settings: in vivo
[16] = Cmax in rat at 60 mg/kg, ip; type: ADME, organism-based; design: dose 60 mg/kg, route intraperitoneal; settings: in vivo; in short: as §1
Rattus norvegicus [17] = test: Anticonvulsant activity in ip dosed albino Sprague-Dawley rat assessed as protection against subcutaneous metrazol-induced seizures after 0.25 to 0.5 hrs; type: functional; in short: as §3
Mus musculus [18] = test: Teratogenicity in SWV/Fnn mouse assessed as resorption at 283 mg/kg, ip on day 8.5 of gestation (reference value: 6.3 %); type: toxicity, organism-based; design: dose 283 mg/kg, route intraperitoneal; settings: in vivo
Mus musculus [19] = test: Teratogenicity in SWV/Fnn mouse assessed as normal fetuses at 283 mg/kg, ip on day 8.5 of gestation (reference value: 100 %); type: toxicity, organism-based; design: dose 283 mg/kg, route intraperitoneal; settings: in vivo
[20] = Apparent volume of distribution […] in rat at 60 mg/kg, ip; type: ADME, organism-based; design: dose 60 mg/kg, route intraperitoneal; settings: in vivo, read-out: Vz/F; in short: as §1
[21] = Apparent clearance in rat at 60 mg/kg, ip; type: ADME, organism-based; design: dose 60 mg/kg, route intraperitoneal; settings: in vivo; in short: as §1
[22] = Neurotoxicity in ip dosed albino Sprague-Dawley rat assessed as minimal motor impairment after 0.25 to 0.5 hrs; type: toxicity, organism-based; settings: in vivo; in short: as §3
Mus musculus [23] = test: Anticonvulsant activity in ip dosed albino CF1 mouse assessed as protection against maximal electroshock-induced seizures after 0.25 to 0.5 hrs; type: functional; in short: as §3
Mus musculus [24] = test: Anticonvulsant activity in ip dosed albino CF1 mouse assessed as protection against subcutaneous metrazol-induced seizures after 0.25 to 0.5 hrs; type: functional; settings: albino CF1, 0.5 h; in short: as §3
[25] = Neurotoxicity in po dosed albino Sprague-Dawley rat assessed as minimal motor impairment after 0.5 to 1 hr; type: toxicity, organism-based; settings: in vivo; in short: as §3
Mus musculus [26] = test: Anticonvulsant activity in ip dosed albino CF1 mouse assessed as protection against 32 mA-current- for 3 secs induced seizures after 0.25 to 0.5 hrs by 6Hz psychomotor seizure test; type: functional; in short: as §3
Mus musculus [27] = test: Teratogenicity in SWV/Fnn mouse assessed as live fetuses at 283 mg/kg, ip on day 8.5 of gestation (reference value: 93.7 %); type: toxicity, organism-based; design: dose 283 mg/kg, route intraperitoneal; settings: in vivo
[28] = Solubility of the compound in 5:1:4 solution of propylene glycol, alcohol and water; type: physicochemical
[29] = Solubility of the compound in water; type: physicochemical

Row | Structure (SMILES) | Activity (Mus musculus [1]) [%] | Tmax [2] [h] | MRT [3] [h] | half-life [4] [h] | Activity (Mus musculus [5]) [%] | Activity (Mus musculus [6]) [%] | AUC [7] [ng·h/mL] | Activity (Hippocampus [8]) [%] | TD50 [9] [mg/kg] | ED50 (Rattus norvegicus [10]) [mg/kg] | Activity (Mus musculus [11]) [%] | ED50 (Rattus norvegicus [12]) [mg/kg] | Activity (Hippocampus [13]) [%] | ED50 (Mus musculus [14]) [mg/kg] | Activity (Mus musculus [15]) [%] | Cmax [16] [ng/mL] | ED50 (Rattus norvegicus [17]) [mg/kg] | Activity (Mus musculus [18]) [%] | Activity (Mus musculus [19]) [%] | Vd/F [20] [L/kg] | also measured
1 | CCC[C@H](C(N)=O)[C@@H](C)CC | 94.2 | 0.5 | 1.8 | 1.5 | 0 | 5.8 | 32900 | 45 | 126 | 48 | 100 | 94 | 109 | 59 | 0 | 21700 | 14 | 7.5 | 100 | 3.9 | CL/F [21]: 30 mL/min/kg; TD50 [22]: 34 mg/kg; ED50 (Mus musculus [23]): 75 mg/kg; ED50 (Mus musculus [24]): 69 mg/kg; TD50 [25]: 124 mg/kg; ED50 (Mus musculus [26]): 27 mg/kg; Activity (Mus musculus [27]): 92.5%
2 | CCCC(C(N)=O)C(C)CC (racemic) | 92.5 | 0.75 | 1.8 | 1.1 | 0 | 7.5 | 31300 | 145 | 88 | 29 | 93 | 84 | 76 | 45 | 0 | 14100 | 21 | 13.4 | 87 | 3 | solubility [28]: 27 mg/mL (≈ 172 mM); CL/F [21]: 30 mL/min/kg; TD50 [22]: 49 mg/kg; ED50 (Mus musculus [23]): 71 mg/kg; ED50 (Mus musculus [24]): 62 mg/kg; TD50 [25]: 131 mg/kg; ED50 (Mus musculus [26]): 27 mg/kg; Activity (Mus musculus [27]): 86.6%; solubility [29]: 1.5 mg/mL (≈ 9.54 mM)
3 | CCC[C@@H](C(N)=O)[C@H](C)CC [(2R,3R)-SEC-BUTYLPROPYLACETAMIDE] | 92.5 | 0.5 | 1.5 | 1.1 | 0 | 7.5 | 26400 | 94 | 94 | 79 | 100 | 98 | 77 | 52 | 5.4 | 18000 | 15 | 22.9 | 94.6 | 3.6 | CL/F [21]: 36.7 mL/min/kg; TD50 [22]: 34 mg/kg; ED50 (Mus musculus [23]): 70 mg/kg; ED50 (Mus musculus [24]): 53 mg/kg; TD50 [25]: 102 mg/kg; ED50 (Mus musculus [26]): 38 mg/kg; Activity (Mus musculus [27]): 77.1%
